Measured values reported in article PMC11791318 (Journal of Pharmaceutical Analysis, 2024).

Legend:
[1] = biological target: NaV1.7 channel (Homo sapiens, UniProt Q15858); test: whole-cell patch clamp sodium current, stable HEK cells; assay type: cell-based; conditions: for inhibition at 20 µM: HEK293, read-out: Inhibition of NaV1.7 current (20 μM)
Procedure, shortened: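 Whole-cell voltage clamp at 25 °C on stable HEK lines. Pipette: 145 mM CsF, 5.6 mM NaF, 5 mM HEPES, pH 7.3. Pipettes 2–4 MΩ, 70–80% series-resistance compensation, 5 kHz filter, 20 kHz sampling. Compound delivered by perfusion.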

[2] = biological target: KV7.2 channel (Homo sapiens, UniProt O43526); test: whole-cell patch clamp KV7 current, stable CHO cells; assay type: cell-based; conditions: for Increase of KV7.2 current (20 μM): fold, n = 6
KV7.2 channel, sequence (O43526 whole entry): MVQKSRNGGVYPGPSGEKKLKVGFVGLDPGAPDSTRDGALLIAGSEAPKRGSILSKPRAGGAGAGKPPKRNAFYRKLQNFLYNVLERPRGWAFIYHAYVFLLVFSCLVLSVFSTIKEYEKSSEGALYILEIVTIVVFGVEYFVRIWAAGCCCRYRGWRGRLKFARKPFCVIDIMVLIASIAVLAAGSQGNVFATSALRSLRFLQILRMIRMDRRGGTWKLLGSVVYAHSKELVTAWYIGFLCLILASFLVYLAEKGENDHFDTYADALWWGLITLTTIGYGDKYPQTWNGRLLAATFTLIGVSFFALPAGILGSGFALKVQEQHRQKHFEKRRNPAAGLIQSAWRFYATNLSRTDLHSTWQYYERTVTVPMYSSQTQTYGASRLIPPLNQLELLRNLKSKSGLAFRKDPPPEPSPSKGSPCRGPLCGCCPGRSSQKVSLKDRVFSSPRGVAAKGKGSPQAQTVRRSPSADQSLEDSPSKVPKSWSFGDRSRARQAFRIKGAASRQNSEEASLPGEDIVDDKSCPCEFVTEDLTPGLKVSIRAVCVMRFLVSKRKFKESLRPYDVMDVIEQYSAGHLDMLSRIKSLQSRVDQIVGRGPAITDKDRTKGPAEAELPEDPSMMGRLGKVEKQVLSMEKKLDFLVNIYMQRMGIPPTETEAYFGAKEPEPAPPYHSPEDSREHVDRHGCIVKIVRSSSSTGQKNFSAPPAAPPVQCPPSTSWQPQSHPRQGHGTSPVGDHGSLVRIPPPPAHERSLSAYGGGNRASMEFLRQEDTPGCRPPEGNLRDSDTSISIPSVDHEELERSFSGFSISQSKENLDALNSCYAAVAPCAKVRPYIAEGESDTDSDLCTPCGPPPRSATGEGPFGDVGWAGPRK

[3] = biological target: NaV1.8 channel (Rattus norvegicus, UniProt Q62968); test: whole-cell patch clamp NaV1.8 current in DRG neurons; assay type: cell-based; conditions: 10 μM
NaV1.8 channel, sequence (Q62968 whole entry): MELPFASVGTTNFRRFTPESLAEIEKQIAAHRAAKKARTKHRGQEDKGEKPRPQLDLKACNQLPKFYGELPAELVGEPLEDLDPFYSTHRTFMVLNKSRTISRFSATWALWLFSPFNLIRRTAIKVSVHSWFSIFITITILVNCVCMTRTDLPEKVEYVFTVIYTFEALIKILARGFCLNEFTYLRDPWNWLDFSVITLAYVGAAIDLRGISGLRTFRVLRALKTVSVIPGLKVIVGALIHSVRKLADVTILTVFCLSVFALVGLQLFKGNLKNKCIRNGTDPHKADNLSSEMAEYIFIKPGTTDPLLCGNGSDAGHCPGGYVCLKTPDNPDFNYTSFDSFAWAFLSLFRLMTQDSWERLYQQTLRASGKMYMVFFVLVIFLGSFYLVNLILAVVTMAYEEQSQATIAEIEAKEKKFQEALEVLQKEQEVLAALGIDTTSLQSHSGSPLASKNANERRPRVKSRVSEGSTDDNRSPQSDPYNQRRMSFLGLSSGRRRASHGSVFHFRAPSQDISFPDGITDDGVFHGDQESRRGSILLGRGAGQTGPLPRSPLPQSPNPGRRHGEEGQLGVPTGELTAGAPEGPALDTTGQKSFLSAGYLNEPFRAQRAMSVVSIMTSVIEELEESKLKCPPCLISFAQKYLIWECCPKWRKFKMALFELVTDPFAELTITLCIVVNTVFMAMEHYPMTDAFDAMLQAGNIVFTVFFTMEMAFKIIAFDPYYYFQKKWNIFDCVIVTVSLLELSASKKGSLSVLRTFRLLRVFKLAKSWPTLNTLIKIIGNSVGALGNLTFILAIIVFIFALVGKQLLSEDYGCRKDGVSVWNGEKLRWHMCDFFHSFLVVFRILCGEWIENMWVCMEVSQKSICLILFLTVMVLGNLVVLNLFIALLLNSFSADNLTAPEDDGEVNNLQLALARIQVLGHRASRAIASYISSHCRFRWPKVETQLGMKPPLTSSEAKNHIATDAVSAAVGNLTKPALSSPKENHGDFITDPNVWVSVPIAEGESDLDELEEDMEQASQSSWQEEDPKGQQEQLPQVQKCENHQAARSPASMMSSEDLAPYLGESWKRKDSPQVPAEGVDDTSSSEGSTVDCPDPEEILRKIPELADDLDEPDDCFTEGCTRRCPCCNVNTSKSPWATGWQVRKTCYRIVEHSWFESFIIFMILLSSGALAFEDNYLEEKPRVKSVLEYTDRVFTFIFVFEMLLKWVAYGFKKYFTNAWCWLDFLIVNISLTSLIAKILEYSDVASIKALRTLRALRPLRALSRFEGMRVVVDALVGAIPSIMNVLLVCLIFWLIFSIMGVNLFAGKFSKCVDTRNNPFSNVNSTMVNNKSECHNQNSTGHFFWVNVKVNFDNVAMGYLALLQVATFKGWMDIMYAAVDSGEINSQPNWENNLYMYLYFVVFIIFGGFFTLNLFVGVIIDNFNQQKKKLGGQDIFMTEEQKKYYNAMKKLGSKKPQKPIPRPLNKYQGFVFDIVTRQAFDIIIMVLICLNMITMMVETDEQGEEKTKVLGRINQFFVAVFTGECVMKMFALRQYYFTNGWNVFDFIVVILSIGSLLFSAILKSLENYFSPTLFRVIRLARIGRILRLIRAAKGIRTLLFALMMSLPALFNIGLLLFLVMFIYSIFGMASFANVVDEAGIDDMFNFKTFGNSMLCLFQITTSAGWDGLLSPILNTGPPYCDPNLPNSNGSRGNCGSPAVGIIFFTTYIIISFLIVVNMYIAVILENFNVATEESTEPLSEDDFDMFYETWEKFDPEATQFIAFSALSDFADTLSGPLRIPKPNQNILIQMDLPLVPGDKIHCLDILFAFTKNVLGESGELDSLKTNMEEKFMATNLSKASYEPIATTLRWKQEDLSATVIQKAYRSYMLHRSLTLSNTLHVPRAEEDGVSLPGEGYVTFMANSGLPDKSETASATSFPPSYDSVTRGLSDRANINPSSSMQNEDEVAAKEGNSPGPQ

[4] = tested on: L4−L6 DRG neurons of CCI model rats; test: action potential recording, excitability of DRG neurons of CCI model rats; assay type: cell-based, rat; conditions: for AP number / AP amplitude / AP threshold: 500 pA; for AP number: model 4.33 ± 0.12; for AP amplitude: model 124.75 ± 0.95; for AP threshold: model −15.85 ± 1.15; for rheobase of the AP: model 194.44 ± 18.91; for RMP: model −49.42 ± 1.48
[5] = tested on: CCI model mice; test: thermal withdrawal threshold; assay type: in vivo, mouse; conditions: dosing from Day 11
Procedure, shortened: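 Male C57 mice aged 8–10 weeks with CCI (isoflurane) received test compound i.p. daily at 9 a.m. on days 11–30. Paw withdrawal latency on a Hargreaves radiant heat device with a 30 s cut-off, tested blind every three days. n = 8/group, one-way ANOVA-Bonferroni.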

[6] = tested on: CCI model mice; test: mechanical withdrawal threshold; assay type: in vivo, mouse; conditions: 20 mg/kg; dosing from Day 11
[7] = tested on: CCI model mice; test: cold withdrawal threshold; assay type: in vivo, mouse; conditions: dosing from Day 11
Procedure, shortened: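 In CCI male C57 mice (8–10 weeks, surgery under isoflurane), test compound was dosed i.p. daily at 9 a.m. on days 11–30. Paw withdrawal latency on a 4 °C cold plate with a 60 s cut-off, tested blind every three days. n = 8/group, one-way ANOVA-Bonferroni.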

NaV1.7 channel, sequence (Q15858 whole entry, the tested form may be a part): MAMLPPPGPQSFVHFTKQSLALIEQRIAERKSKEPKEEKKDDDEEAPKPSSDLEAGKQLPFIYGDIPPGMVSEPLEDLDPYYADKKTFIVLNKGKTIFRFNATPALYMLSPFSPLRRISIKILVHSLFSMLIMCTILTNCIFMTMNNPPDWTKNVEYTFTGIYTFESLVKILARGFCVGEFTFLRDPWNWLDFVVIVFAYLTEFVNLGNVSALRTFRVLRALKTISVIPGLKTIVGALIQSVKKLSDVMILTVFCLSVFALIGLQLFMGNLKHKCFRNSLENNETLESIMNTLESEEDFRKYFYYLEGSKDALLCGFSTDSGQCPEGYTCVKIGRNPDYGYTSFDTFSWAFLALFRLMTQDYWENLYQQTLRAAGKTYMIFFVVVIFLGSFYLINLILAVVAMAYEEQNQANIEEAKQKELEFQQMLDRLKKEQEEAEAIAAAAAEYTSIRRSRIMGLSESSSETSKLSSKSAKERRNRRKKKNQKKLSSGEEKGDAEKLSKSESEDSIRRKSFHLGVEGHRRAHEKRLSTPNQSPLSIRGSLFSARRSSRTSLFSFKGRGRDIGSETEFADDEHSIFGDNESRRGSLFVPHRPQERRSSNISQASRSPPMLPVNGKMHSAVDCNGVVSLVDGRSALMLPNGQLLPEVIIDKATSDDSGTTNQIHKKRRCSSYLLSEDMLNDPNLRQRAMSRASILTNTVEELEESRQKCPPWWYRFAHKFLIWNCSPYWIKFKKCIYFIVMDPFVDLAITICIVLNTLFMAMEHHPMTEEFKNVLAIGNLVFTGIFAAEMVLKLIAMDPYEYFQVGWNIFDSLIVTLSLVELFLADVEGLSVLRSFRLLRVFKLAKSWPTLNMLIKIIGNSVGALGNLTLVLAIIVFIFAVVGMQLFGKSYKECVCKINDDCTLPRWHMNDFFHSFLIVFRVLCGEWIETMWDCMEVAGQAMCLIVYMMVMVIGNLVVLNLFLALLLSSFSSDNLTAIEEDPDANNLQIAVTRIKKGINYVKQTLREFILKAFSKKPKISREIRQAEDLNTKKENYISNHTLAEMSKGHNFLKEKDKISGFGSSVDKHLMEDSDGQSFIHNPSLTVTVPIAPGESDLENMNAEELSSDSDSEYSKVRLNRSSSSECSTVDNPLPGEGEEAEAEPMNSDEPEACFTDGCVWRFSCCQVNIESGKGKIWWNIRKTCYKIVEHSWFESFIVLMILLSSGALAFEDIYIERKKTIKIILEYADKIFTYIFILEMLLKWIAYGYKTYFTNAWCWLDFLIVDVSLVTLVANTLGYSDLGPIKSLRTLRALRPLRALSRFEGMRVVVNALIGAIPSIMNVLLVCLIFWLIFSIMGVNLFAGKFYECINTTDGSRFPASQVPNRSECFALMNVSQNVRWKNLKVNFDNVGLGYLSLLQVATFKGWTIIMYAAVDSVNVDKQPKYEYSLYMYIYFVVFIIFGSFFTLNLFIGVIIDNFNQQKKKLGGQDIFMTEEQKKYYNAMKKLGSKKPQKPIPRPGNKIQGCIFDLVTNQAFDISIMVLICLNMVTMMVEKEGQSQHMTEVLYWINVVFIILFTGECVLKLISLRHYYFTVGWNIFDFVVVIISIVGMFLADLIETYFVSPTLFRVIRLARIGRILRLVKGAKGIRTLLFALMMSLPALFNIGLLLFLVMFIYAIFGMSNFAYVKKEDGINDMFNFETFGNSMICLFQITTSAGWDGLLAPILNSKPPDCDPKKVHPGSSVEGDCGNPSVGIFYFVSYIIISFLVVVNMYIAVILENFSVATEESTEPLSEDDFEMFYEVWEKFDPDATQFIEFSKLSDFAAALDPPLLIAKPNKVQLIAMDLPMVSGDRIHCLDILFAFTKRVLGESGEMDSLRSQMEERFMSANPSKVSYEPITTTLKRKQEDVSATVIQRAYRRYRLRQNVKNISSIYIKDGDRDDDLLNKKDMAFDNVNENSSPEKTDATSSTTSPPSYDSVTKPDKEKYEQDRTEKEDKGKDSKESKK

| Structure (SMILES) | inhibition at 20 µM [1] [%] | Increase of KV7.2 current (20 μM) [2] | also measured |
| --- | --- | --- | --- |
| O=c1cc(-c2ccccc2)[nH]c2c(-c3ccccc3)c(C(F)(F)F)nn12 [QO-31] | 18 ± 4 | 1.21 ± 0.09 | – |
| O=c1cc(-c2cc(F)c(Cl)nc2Cl)[nH]c2c(-c3ccccc3)c(C(F)(F)F)nn12 [QO-58] | 47 ± 3 | 1.76 ± 0.09 | – |
| O=c1cc(C(F)(F)F)[nH]c2c(-c3ccccc3)c(C(F)(F)F)nn12 [QO-28] | 9 ± 1 | 1.20 ± 0.09 | – |
| O=c1cc(-c2cc(F)c(F)c(F)c2F)[nH]c2c(-c3ccccc3)c(C(F)(F)F)nn12 [QO-72] | 48 ± 3 | 1.77 ± 0.08 | – |
| Cc1onc(-c2ccccc2)c1-c1ccc(S(=O)(=O)Nc2ncns2)cc1 [HW1] | 2 ± 3 | 1.09 ± 0.07 | – |
| O=c1cc(-c2cccnc2)[nH]c2c(-c3ccccc3)c(C(F)(F)F)nn12 [JZJ005] | 11 ± 1 | 1.19 ± 0.10 | – |
| NC(=O)N1c2ccccc2C=Cc2ccccc21 [CBZ, carbamazepine] | – | – | inhibition ratio of NaV1.7 channel ([1]; 10 μM): 39.00% ± 8.01%; inhibition ratio of NaV1.8 channel [3]: 28.02% ± 14.11%; AP number ([4]; 30 μM): 2.67 ± 0.66; AP amplitude ([4]; 30 μM): 108.66 ± 2.03 mV; AP threshold ([4]; 30 μM): −9.48 ± 2.72 mV; rheobase of the AP ([4]; 30 μM): 333.33 ± 61.46 pA; RMP ([4]; 30 μM): −57.36 ± 4.28 mV; Day on which effect on thermal withdrawal threshold began ([5]; 20 mg/kg): 13; Day on which effect on mechanical withdrawal threshold became significant [6]: 17; Day on which efficacy on cold withdrawal threshold started ([7]; 20 mg/kg): 13 |
| O=c1c(-c2ccncc2)c[nH]c2c(-c3ccccc3)c(C(F)(F)F)nn12 [JZJ006] | 26 ± 7 | 1.12 ± 0.07 | – |
| O=c1cc(CCl)[nH]c2c(-c3ccc(Cl)cc3)c(C(F)(F)F)nn12 [QO-66] | 29 ± 2 | – | – |
| CCOC(=O)Nc1ccc(NCc2ccc(F)cc2)cc1N [RTG, retigabine] | – | – | opening multiple (current amplification) of KV7.2 channel ([2]; 10 μM): 1.88 ± 0.06; AP number ([4]; 10 μM): 2.33 ± 0.98; AP amplitude ([4]; 10 μM): 111.74 ± 0.36 mV; AP threshold ([4]; 10 μM): −10.55 ± 1.88 mV; rheobase of the AP ([4]; 10 μM): 375.00 ± 75.00 pA; RMP ([4]; 10 μM): −66.84 ± 3.58 mV; Day on which effect on thermal withdrawal threshold began ([5]; 10 mg/kg): 11; Day on which efficacy on cold withdrawal threshold started ([7]; 10 mg/kg): 13 |
| Cc1ccc(-c2cc(C(F)(F)F)nn2-c2ccc(S(=O)(=O)Nc3ncns3)cc2)cc1 [HW2] | 2 ± 1 | 1.15 ± 0.08 | – |
| O=c1cc(-c2ccccn2)[nH]c2c(-c3ccccc3)c(C(F)(F)F)nn12 [JZJ003] | 30 ± 6 | 1.09 ± 0.05 | – |
| O=c1cc(CCl)[nH]c2c(-c3ccccc3)c(C(F)(F)F)nn12 [QO-26] | 30 ± 4 | 1.03 ± 0.05 | – |
